We go through 4 molecules from PMC12591034 (RSC Advances, 2025).

Format in all cases: cell-based
Series [1] deals with NO production in LPS-stimulated RAW 264.7 macrophage cells. The experiment in a line: Inhibition of NO production in LPS-stimulated RAW 264.7 cells. The settings on record: Mus musculus, RAW264.7, read-out: IC50 Inhibition of NO-production. The method, boiled down:
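RAW 264.7 murine macrophages were stimulated with LPS. NO release was measured as nitrite in the culture medium by the Griess reaction. Results are given as mean ± SD from three independent experiments. IC50 was estimated by curve fitting.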

Series [2] relates to A549 (lung) carcinoma cells. The series is described as follows: Cytotoxicity, SRB assay, A549. The following applies: Homo sapiens, A549, read-out: IC50 Cytotoxicity A549. The method, boiled down: (§1)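 Sulforhodamine B (SRB) cytotoxicity assay on human A549 lung, Hep-G2 liver and MCF-7 breast carcinoma cells, run alongside non-cancer HEK-293A embryonic kidney cells. Results are given as mean ± SD from three independent experiments. IC50 was estimated by curve fitting.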

For series [3], the system named is Hep-G2 (liver) carcinoma cells. The series is described as follows: Cytotoxicity, SRB assay, Hep-G2. The settings on record: Homo sapiens, HepG2, read-out: IC50 Cytotoxicity Hep-G2. In outline:
as §1

For series [4], the system named is MCF-7 (breast) carcinoma cells. The experiment in a line: Cytotoxicity, SRB assay, MCF-7. The settings on record: Homo sapiens, MCF7, read-out: IC50 Cytotoxicity MCF-7. The method, boiled down: as §1
Series [5] in a line: Cytotoxicity, SRB assay, HEK-293A. The settings on record: human, HEK-293A embryonic kidney cells (normal cells).
For series [6], the system named is A549, Hep-G2, and MCF-7 human cancer cell lines. The series is described as follows: Cytotoxicity, SRB assay, stated across the cancer cell lines. The settings on record: tested cell lines. In outline: as §1

Turning to `COC(=O)c1c(C)cc(O)c(C=O)c1O` [Compound 17, methyl haematommate], the IC50 in series [1] was over 100 µM; in series [2], over 100 µM; in series [3], 80.7 ± 3.59 µM; in series [4], 99.3 ± 6.83 µM; in series [5] it was 70.7 ± 4.44 µM. Also, the “cytotoxic activity in words” value in series [6] was “weakly active”.
Consider `C[C@H]1C(=O)CC[C@@H]2[C@]1(C)CC[C@H]1[C@@]2(C)CC[C@@]2(C)[C@@H]3CC(C)(C)CC[C@]3(CO)CC[C@]12C` [Compound 7, canophyllol], for which the IC50 in series [1] is 79.9 ± 1.37 µM; in series [2] it was 39.3 ± 1.29 µM; in series [3] it was 22.4 ± 1.01 µM; in series [4], 27.4 ± 1.19 µM; in series [5], 30.1 ± 1.25 µM.
`Cc1c2ccncc2c(C)c2c1[nH]c1ccccc12` [Ellipticine, reference compound]: the IC50 in series [2] stood at 1.71 ± 0.08 µM; in series [3] it was 1.42 ± 0.08 µM; in series [4], 1.54 ± 0.04 µM; in series [5] it was 1.34 ± 0.08 µM.
For `C[C@H]1C(=O)CC[C@@H]2[C@]1(C)CC[C@H]1[C@@]2(C)CC[C@@]2(C)[C@@H]3CC(C)(C)CC[C@]3(C)CC[C@]12C` [Compound 5, friedelin], the IC50 in series [1], in series [2], in series [3] and in series [4] was over 100 µM each time.
